Results on 17 compounds are retold here after article PMC10201403 (Bioorganic & medicinal chemistry, 2023).

Values joined by “and” are separate entries in the source; they are usually repeats but may differ in a detail not shown here. Identical values can stand only once. “Also recorded” adds a separate entry of the source. Counter-ions that a name gives are not always drawn. Like-named read-outs stand apart in the source and are kept apart here.

Series [1] concerns C. parvum. Particulars: acute and chronic mouse models; cited from earlier work.
Another series relates to C. hominis. The conditions noted are these: gnotobiotic piglet; cited from earlier work.
The test system of series [2] is C. parvum. Particulars: dairy calf; cited from earlier work.
Series [3] has as its system C. parvum. Briefly: In vitro Cryptosporidium parvum-infected HCT-8 cell assay. Type of series: cell-based. Particulars: for LipE (pEC50 minus logP): Cp pEC50 and calculated logP; for EC50: Cryptosporidium parvum, HCT-8, read-out: EC50 in the Cp HCT-8 assay; for potency in the Cp HCT-8 assay, in words: C. parvum in HCT-8 cells.
Another series deals with Cryptosporidium. The conditions noted are these: cited from earlier work.
The target in series [4] is human potassium channel hERG (Homo sapiens, UniProt Q12809). The experiment in a line: [3H]-dofetilide competitive binding assay. Particulars: 10 μM. In a few lines:
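Radioligand competition on the human hERG potassium channel: test compound competes with [³H]-dofetilide, and binding is reported as percent inhibition of [³H]-dofetilide binding. Run by an outside contract laboratory.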

The target in another series is hERG channel (Homo sapiens, UniProt Q12809). The experiment in a line: hERG-CHO automated patch clamp electrophysiology assay. The conditions noted are these: 10 μM. Type of series: cell-based. A general note: The hERG channel carries a current that helps repolarise heart muscle cells.
hERG channel, sequence (Q12809 whole entry): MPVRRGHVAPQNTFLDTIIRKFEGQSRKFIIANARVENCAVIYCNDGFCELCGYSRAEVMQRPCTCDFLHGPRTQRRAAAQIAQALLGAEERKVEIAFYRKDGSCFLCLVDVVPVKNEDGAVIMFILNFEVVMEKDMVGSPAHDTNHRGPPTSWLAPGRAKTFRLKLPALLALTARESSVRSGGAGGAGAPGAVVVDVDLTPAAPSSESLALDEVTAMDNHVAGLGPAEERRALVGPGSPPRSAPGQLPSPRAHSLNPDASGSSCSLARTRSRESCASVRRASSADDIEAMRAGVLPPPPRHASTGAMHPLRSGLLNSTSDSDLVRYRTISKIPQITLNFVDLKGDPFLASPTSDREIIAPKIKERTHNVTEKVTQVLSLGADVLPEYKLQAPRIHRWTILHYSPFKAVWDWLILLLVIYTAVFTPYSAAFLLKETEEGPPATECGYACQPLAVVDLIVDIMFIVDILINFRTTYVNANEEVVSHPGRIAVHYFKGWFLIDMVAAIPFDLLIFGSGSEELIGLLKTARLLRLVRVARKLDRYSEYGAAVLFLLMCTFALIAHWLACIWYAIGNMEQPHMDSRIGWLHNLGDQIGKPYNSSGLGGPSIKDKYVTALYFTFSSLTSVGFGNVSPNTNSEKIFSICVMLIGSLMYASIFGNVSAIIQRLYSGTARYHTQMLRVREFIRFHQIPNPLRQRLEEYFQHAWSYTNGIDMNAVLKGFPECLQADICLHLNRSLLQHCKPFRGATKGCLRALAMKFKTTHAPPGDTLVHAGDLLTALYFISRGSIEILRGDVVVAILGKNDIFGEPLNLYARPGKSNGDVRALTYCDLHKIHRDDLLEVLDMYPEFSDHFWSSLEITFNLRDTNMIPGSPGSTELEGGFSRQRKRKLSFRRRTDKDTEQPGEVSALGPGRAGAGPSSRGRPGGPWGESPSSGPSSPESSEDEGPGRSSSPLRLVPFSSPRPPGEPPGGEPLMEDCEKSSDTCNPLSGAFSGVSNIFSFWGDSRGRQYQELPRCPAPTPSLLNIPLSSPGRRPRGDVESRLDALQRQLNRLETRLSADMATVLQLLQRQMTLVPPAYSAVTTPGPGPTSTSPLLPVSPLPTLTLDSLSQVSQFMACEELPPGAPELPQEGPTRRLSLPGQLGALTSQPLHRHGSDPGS

human potassium channel hERG, sequence (Q12809 whole entry): as above

As to `O=C(Nc1ccc(Cl)cc1)N1CCN(c2ccc3nncn3n2)CC1` [Compound 1], the “oral efficacy in vivo” value in the series with C. parvum [1], in the series on C. hominis and in the series on C. parvum [2] was “oral efficacy” each time.
`O=C(Cc1ccc(Cl)c(Cl)c1)N1CCN(c2ccc3nncn3n2)CC1` [Compound 2a, 1-(4-([1,2,4]triazolo[4,3-b]pyridazin-6-yl)piperazin-1-yl)-2-(3,4-dichlorophenyl)ethanone]: the “LipE (pEC50 minus logP)” value in the series on C. parvum [3] was 3.3. In addition, in the series on Cryptosporidium, the efficacy in vivo result is recorded as “efficacious in vivo”.
As to `O=C(Cc1ccc(Cl)c(Cl)c1)N1CCNCC1` [Compound 4, 2-(3,4-dichlorophenyl)-1-(piperazin-1-yl)ethanone hydrochloride], in the series on C. parvum [3], the EC50 was at least 20 µM.
Still for that read-out and setting: the value for `CC(C)(C)OC(=O)N1CCN(C(=O)Cc2ccc(Cl)c(Cl)c2)CC1` [Compound 5, tert-Butyl 4-(2-(3,4-dichlorophenyl)acetyl)piperazine-1-carboxylate] was at least 20 µM.
Consider `O=C(Cc1ccc(Cl)c(Cl)c1)N1CCN(c2ccccc2)CC1` [Compound 6a, 2-(3,4-dichlorophenyl)-1-(4-phenylpiperazin-1-yl)ethanone], for which, in series [4], the “effect in the hERG binding assay, in words” value is “does not exhibit significant effect”.
In the case of `O=C(Cc1ccc(Cl)c(Cl)c1)N1CCN(c2ncc([N+](=O)[O-])s2)CC1` [Compound 13, 2-(3,4-dichlorophenyl)-1-(4-(5-nitrothiazol-2-yl)piperazin-1-yl)ethanone], in the series with C. parvum [3], the “potency in the Cp HCT-8 assay, in words” value is “weakly potent”.
With `O=C(Cc1ccc(Cl)c(Cl)c1)N1CCN(C2=Nn3cnnc3CC2)CC1` [Compound 17a, 2-(3,4-dichlorophenyl)-1-(4-(7,8-dihydro-[1,2,4]triazolo[4,3-b]pyridazin-6-yl)piperazin-1-yl)ethanone], the “LipE (pEC50 minus logP)” value with C. parvum [3] is recorded as 4.13. Besides, in the series with C. parvum [3] (ratio of Cp EC50 values), the “fold less potent than 2a (SLU-2633)” value is 7 fold and ~ 7 fold. In addition, on hERG channel, the “reduction of inhibition in hERG patch-clamp assay relative to 2a (SLU-2633)” value was “about two-fold”.
For the compound `O=C(Nc1ccc(Cl)c(Cl)c1)N1CCN(C2=Nn3cnnc3CC2)CC1` [Compound 17b, N-(3,4-dichlorophenyl)-4-(7,8-dihydro-[1,2,4]triazolo[4,3-b]pyridazin-6-yl)piperazine-1-carboxamide], the “fold potency reduction compared to urea 2b” value in the series with C. parvum [3] (ratio of Cp EC50 values) was ~ 20 fold.
On to `O=C(Cc1ccc(Cl)c(Cl)c1)N1CCN(c2ccc3nccn3n2)CC1` [Compound 18a, 2-(3,4-dichlorophenyl)-1-(4-(imidazo[1,2-b]pyridazin-6-yl)piperazin-1-yl)ethanone], for which the “potency in the Cp HCT-8 assay, in words” value in the series on C. parvum [3] was “drastically reduced the potency”.
As to `O=C(Nc1ccc(Cl)c(Cl)c1)N1CCN(c2ccc3nccn3n2)CC1` [Compound 18b, N-(3,4-dichlorophenyl)-4-(imidazo[1,2-b]pyridazin-6-yl)piperazine-1-carboxamide], the “potency in the Cp HCT-8 assay, in words” value with C. parvum [3] was “drastically reduced the potency”.
Turning to `O=C(Cc1ccc(Cl)c(Cl)c1)N1CCN(c2ccn3nccc3n2)CC1` [Compound 19, 2-(3,4-dichlorophenyl)-1-(4-(pyrazolo[1,5-a]pyrimidin-5-yl)piperazin-1-yl)ethanone], the half-maximal effective concentration (EC50) in the series with C. parvum [3] fell in the range of 20 to 30 µM.
Same read-out and setting: in the case of `O=C(Nc1ccc(Cl)c(Cl)c1)N1CCN(c2cn3ccnc3cn2)CC1` [Compound 20, N-(3,4-dichlorophenyl)-4-(imidazo[1,2-a]pyrazin-6-yl)piperazine-1-carboxamide] it was 20 to 30 µM; in that of `O=C(Cc1ccc(Cl)c(Cl)c1)N1CCN(c2ccc3nonc3c2)CC1` [Compound 24, 1-(4-(benzo[c][1,2,5]oxadiazol-5-yl)piperazin-1-yl)-2-(3,4-dichlorophenyl)ethanone], 20 to 30 µM.
For `O=C(Nc1ccc(Cl)c(Cl)c1)N1CCN(c2nc3ccccc3[nH]2)CC1` [Compound 28, 4-(1H-benzo[d]imidazol-2-yl)-N-(3,4-dichlorophenyl)piperazine-1-carboxamide], the “potency in the Cp HCT-8 assay, in words” value in the series with C. parvum [3] was “did not yield better potency”.
Same read-out and setting: the value for `O=C(Cc1ccc(Cl)c(Cl)c1)N1CCN(c2nc3ccccc3o2)CC1` [Compound 29a, 1-(4-(benzo[d]oxazol-2-yl)piperazin-1-yl)-2-(3,4-dichlorophenyl)ethanone] was “did not yield better potency”; that for `O=C(Cc1ccc(Cl)c(Cl)c1)N1CCN(c2nc3ccccc3s2)CC1` [Compound 29b, 1-(4-(benzo[d]thiazol-2-yl)piperazin-1-yl)-2-(3,4-dichlorophenyl)ethanone] was “did not yield better potency”.
Regarding `Nc1nc2nc(N3CCN(C(=O)Cc4ccc(Cl)c(Cl)c4)CC3)ccc2s1` [Compound 31b, 1-(4-(2-aminothiazolo[4,5-b]pyridin-5-yl)piperazin-1-yl)-2-(3,4-dichlorophenyl)ethanone], in the series with C. parvum [3], the “potency in the Cp HCT-8 assay, in words” value is listed as “low micromolar range; also recorded: modestly potent”. In addition, the “fold more potent than methyl analog 31a” value in the series with C. parvum [3] (ratio of Cp EC50 values) worked out at 5 fold.

Broadly, the EC50 is the concentration at which the effect is half-maximal.
